Reference: ChEMBL document CHEMBL1795232, “Benzoxazinones as potent positive allosteric AMPA receptor modulators: part I” (Bioorg Med Chem Lett, 2011)

How the values were obtained:
Rattus norvegicus [1] = species on record: Rattus norvegicus; test: Positive allosteric modulation at AMPA receptor in Sprague-Dawley rat embryonic hippocampal neuron assessed as concentration required to double the steady-state current induced by glutamate by patch-clamp assay; assay type: tissue-based; details: Hippocampus
Outline: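 Hippocampal neurons from E18 Sprague-Dawley rats, cultured 4-7 days, whole-cell voltage-clamped at -80 mV at room temperature. Cells were pretreated 20 s with saline or modulator by superfusion, then given 500 µM glutamate with or without modulator for 1 s. Mean plateau current at 600-900 ms was taken. EC2x is the concentration doubling the steady-state glutamate current.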

[2] = Displacement of [3H]AMPAKINE from AMPA receptor in rat forebrain
Rattus norvegicus [3] = species on record: Rattus norvegicus; test: Positive allosteric modulation at AMPA receptor in Sprague-Dawley rat adult hippocampal slice assessed as increase in field excitatory postsynaptic potential amplitude at 1 uM; assay type: tissue-based; details: Hippocampus
Outline: (§1)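 Transverse hippocampal slices from adult male Sprague-Dawley rats (4-6 weeks) held on nylon net in a rapid-flow linear interface chamber. Schaffer-commissural fibers stimulated with paired pulses (200 ms interval) at 0.05 Hz. After a 20-30 min stable baseline, compound infused 30 min, then washed out with control ACSF. DMSO stocks diluted into ACSF. Read-out was percentage increase in fEPSP amplitude.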

Rattus norvegicus [4] = species on record: Rattus norvegicus; test: Positive allosteric modulation at AMPA receptor in Sprague-Dawley rat adult hippocampal slice assessed as increase in field excitatory postsynaptic potential amplitude at 10 uM; assay type: tissue-based; details: Hippocampus; outline: as §1
Rattus norvegicus [5] = species on record: Rattus norvegicus; test: Positive allosteric modulation at AMPA receptor in Sprague-Dawley rat adult hippocampal slice assessed as increase in field excitatory postsynaptic potential amplitude at 3 uM; assay type: tissue-based; details: Hippocampus; outline: as §1
Rattus norvegicus [6] = species on record: Rattus norvegicus; test: Positive allosteric modulation at AMPA receptor in Sprague-Dawley rat adult hippocampal slice assessed as increase in field excitatory postsynaptic potential amplitude at 30 uM; assay type: tissue-based; details: Hippocampus; outline: as §1

SMILES: O=C1c2cc3c(cc2OCN1CC(F)(F)F)C(=O)N1CCCC1O3 (stereo unspecified)
- Activity (Rattus norvegicus [1]): 8.8 µM
- Ki [2]: 330 µM
- Activity (Rattus norvegicus [3]): 0%

SMILES: CCCN1COc2cc3c(cc2C1=O)OC1CCCN1C3=O (stereo unspecified)
- Activity (Rattus norvegicus [1]): 2.5 µM
- Ki [2]: 70 µM
- Activity (Rattus norvegicus [3]): 0%

SMILES: O=C1c2cc3c(cc2OC2CCCN12)COCO3 (stereo unspecified)
- Activity (Rattus norvegicus [1]): 1.1 µM

SMILES: CC(CNS(=O)(=O)C(C)C)c1ccc(-c2ccsc2)cc1 (stereo unspecified)
- Activity (Rattus norvegicus [1]): 0.07 µM

SMILES: CCN1COc2cc3c(cc2C1=O)OC1CCCN1C3=O (stereo unspecified)
- Activity (Rattus norvegicus [1]): 0.2 µM
- Activity (Rattus norvegicus [4]): 17%
- Ki [2]: 20 µM

SMILES: CN1COc2cc3c(cc2C1=O)OC1CCCN1C3=O (stereo unspecified)
- Activity (Rattus norvegicus [1]): 0.1 µM
- Activity (Rattus norvegicus [4]): 19%
- Ki [2]: 18 µM

SMILES: C#CCN1COc2cc3c(cc2C1=O)OC1CCCN1C3=O (stereo unspecified)
- Activity (Rattus norvegicus [1]): 0.25 µM
- Activity (Rattus norvegicus [5]): 6%
- Ki [2]: 7 µM

SMILES: O=C1c2cc3c(cc2OC2CCCN12)CCCO3 (stereo unspecified)
- Activity (Rattus norvegicus [1]): 1.1 µM

SMILES: O=C1c2cc3c(cc2OCN1CCF)C(=O)N1CCCC1O3 (stereo unspecified)
- Activity (Rattus norvegicus [1]): 0.5 µM
- Activity (Rattus norvegicus [4]): 9%
- Ki [2]: 33 µM

SMILES: O=C1c2cc3c(cc2OCN1C1CC1)C(=O)N1CCCC1O3 (stereo unspecified)
- Activity (Rattus norvegicus [1]): 0.8 µM
- Activity (Rattus norvegicus [4]): 10%
- Ki [2]: 26 µM

SMILES: COc1ccc(C(=O)N2CCCC2=O)cc1
- Activity (Rattus norvegicus [1]): > 1000 µM

SMILES: O=C1c2cc3c(cc2OC2CCCN12)C(=O)N1CCCC1O3 (stereo unspecified)
- Activity (Rattus norvegicus [1]): 0.06 µM

SMILES: C=CCN1COc2cc3c(cc2C1=O)OC1CCCN1C3=O (stereo unspecified)
- Activity (Rattus norvegicus [1]): 0.5 µM
- Ki [2]: 18 µM

SMILES: O=C1NCOc2cc3c(cc21)OC1CCCN1C3=O (stereo unspecified)
- Activity (Rattus norvegicus [1]): 5 µM
- Ki [2]: 225 µM
- Activity (Rattus norvegicus [6]): 5%

SMILES: CC(C)CN1COc2cc3c(cc2C1=O)OC1CCCN1C3=O (stereo unspecified)
- Activity (Rattus norvegicus [1]): 41 µM

SMILES: O=C1c2cc3c(cc2OC2CCCN12)OC1CCCN1C3=O (stereo unspecified)
- Activity (Rattus norvegicus [1]): 2.6 µM

SMILES: NS(=O)(=O)c1cc2c(cc1Cl)NC(C1CC3C=CC1C3)NS2(=O)=O (stereo unspecified)
- Activity (Rattus norvegicus [1]): 1.6 µM

SMILES: O=C1c2cc3c(cc2OC2CCCN12)OCOC3 (stereo unspecified)
- Activity (Rattus norvegicus [1]): 22 µM

SMILES: O=C1c2cc3c(cc2OC2CCCN12)OCCO3 (stereo unspecified)
- Activity (Rattus norvegicus [1]): 2.3 µM

SMILES: O=C1c2cc3c(cc2OCN1C1CCCC1)C(=O)N1CCCC1O3 (stereo unspecified)
- Activity (Rattus norvegicus [1]): 7 µM
- Ki [2]: 163 µM

SMILES: CC(C)N1COc2cc3c(cc2C1=O)OC1CCCN1C3=O (stereo unspecified)
- Activity (Rattus norvegicus [1]): 0.9 µM
- Activity (Rattus norvegicus [4]): 3%
- Ki [2]: 100 µM
